Reference: article PMC9476936 (ACS Pharmacology & Translational Science, 2021)
Read-outs that look alike come from different tables or passages of the source. Values belong to the compound of their own block, whether it stands above or below them.

How the values were obtained:
ABCB1 = details: cited from earlier work
human ABCG2 [1] = molecular target: T1, human ABCG2 (Homo sapiens, UniProt Q9UNQ0); experiment: Vanadate; assay type: biochemical; details: read-out: IC50 for ATPase activity of ABCG2; light activation (+hv) 690 nm, 0.05 J/cm2, 50 mW/cm2; membrane vesicles
T1 sequence (Q9UNQ0 1-655): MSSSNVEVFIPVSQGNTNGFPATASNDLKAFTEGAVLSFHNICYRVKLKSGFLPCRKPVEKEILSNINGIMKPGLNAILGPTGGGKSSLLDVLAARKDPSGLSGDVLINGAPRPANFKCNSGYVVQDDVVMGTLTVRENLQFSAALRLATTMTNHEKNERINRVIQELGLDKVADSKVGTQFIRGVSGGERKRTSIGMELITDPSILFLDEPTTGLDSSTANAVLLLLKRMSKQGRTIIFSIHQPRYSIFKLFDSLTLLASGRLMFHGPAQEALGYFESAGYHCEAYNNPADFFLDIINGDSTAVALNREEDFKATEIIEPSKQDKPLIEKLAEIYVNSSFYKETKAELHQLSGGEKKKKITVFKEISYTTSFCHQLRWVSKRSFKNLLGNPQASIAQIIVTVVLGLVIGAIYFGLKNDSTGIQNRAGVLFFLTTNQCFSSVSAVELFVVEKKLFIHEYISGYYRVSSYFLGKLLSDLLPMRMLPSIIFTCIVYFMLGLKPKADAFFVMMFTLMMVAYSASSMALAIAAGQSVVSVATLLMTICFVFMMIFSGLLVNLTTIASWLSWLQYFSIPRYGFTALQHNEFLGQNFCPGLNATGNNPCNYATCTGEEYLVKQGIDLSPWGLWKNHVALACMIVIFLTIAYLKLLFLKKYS

human ABCB1 [2] = molecular target: T2, human ABCB1 (Homo sapiens, UniProt P08183); assay type: biochemical
human ABCB1 [3] = molecular target: T2, human ABCB1; assay type: biochemical; remark: listed apart in the source
human ABCB1 [4] = molecular target: T2, human ABCB1; assay type: biochemical; details: 2 μM BPD, 690 nm
human ABCB1 [5] = molecular target: T2, human ABCB1; assay type: biochemical; remark: listed apart in the source
human ABCG2 [6] = molecular target: T1, human ABCG2; assay type: biochemical
In short: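 Human ABCG2 (N-terminal His10) vesicles from baculovirus-infected High Five cells; 35 μg protein/50 μL in MES-Tris pH 6.8 buffer with 2 mM DTT. Photosensitizer (0–20 μM) added at 37 °C for 3 min, then 690 nm light (0–5 J/cm2, 50 mW/cm2). Fixed 0.5 J/cm2 for the dose series; fixed 2 μM for the fluence series. Denatured at 37 °C for 20 min, 7% Tris-acetate gel, 10 μg/lane, colloidal blue stain, densitometry.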

[7] = 2 μM BPD, light fluence increased from 0 to 5 J/cm2
[8] = BPD 20 μM + light 690 nm, 5 J/cm2, 50 mW/cm2

T2 sequence (P08183 whole entry): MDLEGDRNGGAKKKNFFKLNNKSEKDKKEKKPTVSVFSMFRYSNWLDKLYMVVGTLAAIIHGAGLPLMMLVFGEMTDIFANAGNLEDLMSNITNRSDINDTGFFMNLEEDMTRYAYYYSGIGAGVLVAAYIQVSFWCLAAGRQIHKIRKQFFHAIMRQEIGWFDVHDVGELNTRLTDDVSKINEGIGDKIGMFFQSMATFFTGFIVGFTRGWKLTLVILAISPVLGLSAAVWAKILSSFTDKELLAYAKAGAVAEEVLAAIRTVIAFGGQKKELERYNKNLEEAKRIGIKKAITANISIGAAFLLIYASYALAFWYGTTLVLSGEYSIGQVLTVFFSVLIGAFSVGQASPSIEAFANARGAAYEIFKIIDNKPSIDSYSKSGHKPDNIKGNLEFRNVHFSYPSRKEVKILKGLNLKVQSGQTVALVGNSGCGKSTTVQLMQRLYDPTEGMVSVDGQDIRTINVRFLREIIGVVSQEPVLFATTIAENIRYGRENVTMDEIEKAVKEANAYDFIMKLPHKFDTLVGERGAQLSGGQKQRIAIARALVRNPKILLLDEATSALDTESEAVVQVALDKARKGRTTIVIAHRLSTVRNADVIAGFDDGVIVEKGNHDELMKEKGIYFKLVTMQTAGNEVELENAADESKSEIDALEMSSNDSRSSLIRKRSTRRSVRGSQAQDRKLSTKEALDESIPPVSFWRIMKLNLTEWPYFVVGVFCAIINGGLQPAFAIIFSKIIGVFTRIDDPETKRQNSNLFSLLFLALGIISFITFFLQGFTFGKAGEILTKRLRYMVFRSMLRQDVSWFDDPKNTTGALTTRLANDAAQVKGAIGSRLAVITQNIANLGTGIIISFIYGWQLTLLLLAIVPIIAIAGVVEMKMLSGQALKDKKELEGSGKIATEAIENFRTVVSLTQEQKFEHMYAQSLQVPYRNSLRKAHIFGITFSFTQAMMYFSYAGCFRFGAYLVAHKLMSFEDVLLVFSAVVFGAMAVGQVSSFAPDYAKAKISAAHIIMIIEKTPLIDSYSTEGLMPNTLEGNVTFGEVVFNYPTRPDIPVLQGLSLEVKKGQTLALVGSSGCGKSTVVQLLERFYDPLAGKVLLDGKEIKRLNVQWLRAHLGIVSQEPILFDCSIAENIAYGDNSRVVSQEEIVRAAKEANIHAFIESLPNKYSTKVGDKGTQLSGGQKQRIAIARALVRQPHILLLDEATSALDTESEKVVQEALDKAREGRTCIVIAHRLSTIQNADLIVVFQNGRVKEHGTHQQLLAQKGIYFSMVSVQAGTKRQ

Compound: COc1cc2c(cc1OC)CN(CCc1ccc(NC(=O)c3cccc4c(=O)c5cccc(OC)c5[nH]c34)cc1)CC2 [elacridar]
- concentrations inhibiting both drug transport and ATPase activity of ABCB1 (ABCB1): sub-micromolar concentrations

Compound: COc1cc2c(cc1OC)CN(CCc1ccc(NC(=O)c3cc(OC)c(OC)cc3NC(=O)c3cnc4ccccc4c3)cc1)CC2 [tariquidar]
- concentrations inhibiting both drug transport and ATPase activity of ABCB1 (ABCB1): sub-micromolar concentrations

Compound: O[C@@H](COc1cccc2ncccc12)CN1CCN([C@@H]2c3ccccc3[C@@H]3[C@H](c4ccccc42)C3(F)F)CC1 [zosuquidar]
- concentrations inhibiting both drug transport and ATPase activity of ABCB1 (ABCB1): sub-micromolar concentrations

- IC50 (human ABCG2 [1]): 800 ± 100 nM
- reduction of ATPase activity of ABCB1 in nanodiscs (human ABCB1 [2]; absence of light activation): 51.7 ± 5.3%
- reduction of ATPase activity of ABCB1 in nanodiscs (human ABCB1 [2]; light activation 690 nm, 0.05 J/cm2, 50 mW/cm2): 97.3 ± 1.3%
- further reduction of ATPase activity of ABCB1 by light activation (human ABCB1 [3]; +hv 690 nm, 0.05 J/cm2, 50 mW/cm2 versus −hv, stated jointly for ABCB1 and ABCG2): up to 12 fold
- IC50 (human ABCB1 [3]; read-out: IC50 for ATPase activity of ABCB1, light activation (+hv) 690 nm, 0.05 J/cm2, 50 mW/cm2, membrane vesicles): 700 ± 100 nM
- disappearance of protein band corresponding to monomeric ABCB1 in nanodiscs (human ABCB1 [4]; 50 mW/cm2, 0.5 J/cm2): 49.0 ± 2.6%
- disappearance of protein band corresponding to monomeric ABCB1 in nanodiscs (human ABCB1 [4]; 50 mW/cm2, 5 J/cm2): 88.0 ± 3.5%
- reduction of monomeric ABCB1 band intensity (human ABCB1 [5]; [7]): 9.1 fold
- BPD concentration at which ABCB1 aggregation bands became evident (human ABCB1 [5]; 0.5 J/cm2, 690 nm): higher than 0.5 μM
- band corresponding to monomeric ABCB1 (human ABCB1 [5]; [8]): disappeared
- intensity of protein band of monomeric (non-aggregated) ABCB1 (human ABCB1 [5]; BPD alone 20 μM, no light): did not alter
- reduction of monomeric ABCG2 band intensity (human ABCG2 [6]; [7]): 5.4 fold
- BPD concentration at which ABCG2 aggregation bands became evident (human ABCG2 [6]; 0.5 J/cm2, 690 nm): higher than 0.5 μM
- band corresponding to monomeric ABCG2 (human ABCG2 [6]; [8]): disappeared
- intensity of protein band of monomeric (non-aggregated) ABCG2 (human ABCG2 [6]; BPD alone 20 μM, no light): did not alter
Compound: benzoporphyrin derivative [BPD]
